pIC50: −log10 of the molar value. Bounds are passed on as bounds.

Experiment [1] relates to RAW264.7. The experiment can be described thus: Cytotoxicity against mouse RAW264.7 cells assessed as reduction in cell viability. It is filed as cell-based.
The subject of experiment [2] is RAW264.7. Briefly: Antiinflammatory activity in mouse RAW264.7 cells assessed as inhibition of LPS-induced NO production preincubated for 1 hr followed by LPS addition and measured after 24 hrs by Griess reagent-based assay. The class given is functional, cell-based. Particulars: for pIC50: Mus musculus, RAW264.7, read-out: IC50; for IC50: raw264.7; call rule not given here. In outline:
(§1)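 RAW 264.7 cells pretreated with compound for 1 h, then LPS 1 µg/mL for 24 h. Single-point inhibition at 10 µM. IC50 by regression of inhibition over several concentrations. At least three independent experiments.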
For orientation: Griess reagent forms a coloured azo dye with nitrite.

For experiment [3], the system named is RAW264.7. The experiment can be described thus: Cytotoxicity against LPS-induced mouse RAW264.7 cells assessed as reduction in cell viability. It is filed as cell-based.
Experiment [4] has as its target T1, Nitric oxide synthase, inducible (Mus musculus, UniProt P29477).
T1 sequence (P29477 whole entry): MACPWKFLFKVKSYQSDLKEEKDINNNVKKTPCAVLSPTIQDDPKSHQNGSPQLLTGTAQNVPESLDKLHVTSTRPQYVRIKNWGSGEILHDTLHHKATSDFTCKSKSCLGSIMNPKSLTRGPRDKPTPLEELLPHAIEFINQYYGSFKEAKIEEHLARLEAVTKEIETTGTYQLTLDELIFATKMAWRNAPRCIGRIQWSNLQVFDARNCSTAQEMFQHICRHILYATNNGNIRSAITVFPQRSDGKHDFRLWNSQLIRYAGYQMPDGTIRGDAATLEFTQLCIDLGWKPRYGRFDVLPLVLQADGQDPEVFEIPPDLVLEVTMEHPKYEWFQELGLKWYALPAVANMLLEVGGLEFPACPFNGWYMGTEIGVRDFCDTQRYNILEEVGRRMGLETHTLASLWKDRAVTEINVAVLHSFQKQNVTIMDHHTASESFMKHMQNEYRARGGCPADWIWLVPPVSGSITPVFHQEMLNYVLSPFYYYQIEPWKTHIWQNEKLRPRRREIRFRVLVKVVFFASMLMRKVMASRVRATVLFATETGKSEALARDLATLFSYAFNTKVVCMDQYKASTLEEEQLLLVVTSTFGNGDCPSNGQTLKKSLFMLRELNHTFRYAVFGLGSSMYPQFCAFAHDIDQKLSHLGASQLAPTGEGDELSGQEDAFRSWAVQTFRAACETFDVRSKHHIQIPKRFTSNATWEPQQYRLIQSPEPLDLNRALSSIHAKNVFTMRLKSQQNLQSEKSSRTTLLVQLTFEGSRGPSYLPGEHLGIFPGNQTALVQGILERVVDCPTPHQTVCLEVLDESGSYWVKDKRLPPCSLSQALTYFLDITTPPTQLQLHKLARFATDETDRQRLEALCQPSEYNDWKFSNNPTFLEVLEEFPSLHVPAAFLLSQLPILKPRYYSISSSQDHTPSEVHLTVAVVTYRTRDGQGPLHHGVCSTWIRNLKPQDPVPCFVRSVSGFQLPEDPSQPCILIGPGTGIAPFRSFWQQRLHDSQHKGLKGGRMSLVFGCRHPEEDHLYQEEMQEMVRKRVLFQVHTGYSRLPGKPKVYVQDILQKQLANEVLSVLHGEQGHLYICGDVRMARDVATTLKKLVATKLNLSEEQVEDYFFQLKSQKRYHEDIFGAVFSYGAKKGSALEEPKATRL
Briefly: Inhibition of iNOS in LPS-stimulated mouse RAW 264.7 cells preincubated for 1 hr followed by LPS-stimulation and measured after 6 hrs by fluorescence based assay. The conditions noted are these: for pIC50: read-out: IC50. An outline of the steps: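 Inhibition calculated relative to LPS-stimulated and unstimulated controls. IC50 obtained by regression of inhibition rates at several concentrations. Indomethacin served as positive control.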

In experiment [5] the test system is RAW264.7. The experiment can be described thus: Antiinflammatory activity in mouse RAW264.7 cells assessed as inhibition of LPS-induced NO production at 10 uM preincubated for 1 hr followed by LPS addition and measured after 24 hrs by Griess reagent-based assay relative to control. The class given is functional. In outline:
as §1

For `CCCc1nn(C)c2c(Nc3ccc(C(=O)O)cc3)nc(-c3cc(OC)c(OC)c(OC)c3)nc12`, the pIC50 – broadly, the IC50 on a negative log10 scale, so that one unit is a factor of ten – in the experiment on RAW264.7 [1] was less than 4.30; with RAW264.7 [2], 4.80; with RAW264.7 [3] it was less than 4.30; in experiment [4] it was 4.99. In addition, the inhibition (in general, the share of the control response that was lost under treatment) at 10 µM with RAW264.7 [5] was determined as 44.9%.

Consider `CCCc1nn(C)c2c(NCCc3ccc(Cl)cc3)nc(/C=C/c3ccco3)nc12`, for which the negative-log IC50 (pIC50) with RAW264.7 [1] is less than 4.30; in the experiment with RAW264.7 [2], 5.22; in the experiment with RAW264.7 [3] it was less than 4.30; in experiment [4], 5.59. Further, the inhibition at 10 µM in the experiment with RAW264.7 [5] is 79.2%.

For `CCCc1nn(C)c2c(NCC(C)C)nc(/C=C/c3ccccc3)nc12`, the pIC50 in the experiment on RAW264.7 [1] was less than 4.30; in the experiment with RAW264.7 [2], 4.66; in the experiment on RAW264.7 [3] it was less than 4.30; in experiment [4] it was 5.27. The inhibition at 10 µM in the experiment on RAW264.7 [5] stood at 33.3%.

Take `COc1ccc2c(c1)c(CC(=O)O)c(C)n2C(=O)c1ccc(Cl)cc1` [INDOMETHACIN]: the pIC50 is less than 4.30 in the experiment with RAW264.7 [1], less than 4.30 in the experiment with RAW264.7 [3] and 4.60 in experiment [4]. Besides, in the experiment with RAW264.7 [5], the inhibition at 10 µM was 59.2%.

As to `CCCc1nn(C)c2c(NC(C)C)nc(-c3cc(OC)c(OC)c(OC)c3)nc12`, the negative logarithm of the IC50 (pIC50) with RAW264.7 [1] is less than 4.30; in the experiment with RAW264.7 [2] it was 4.97; in the experiment with RAW264.7 [3], less than 4.30; in experiment [4], 5.14. In the experiment with RAW264.7 [5], the inhibition at 10 µM was 51.9%.

In the case of `CCCc1nn(C)c2c(NCc3ccc(Cl)cc3)nc(/C=C/c3ccco3)nc12`, the pIC50 with RAW264.7 [1] was less than 4.30; with RAW264.7 [2] it was 5.03; with RAW264.7 [3], less than 4.30; in experiment [4] it was 5.37. The inhibition at 10 µM in the experiment on RAW264.7 [5] amounted to 56.4%.

In the case of `CCCc1nn(C)c2c(N3CCC(O)CC3)nc(/C=C/c3cc(OC)c(OC)c(OC)c3)nc12`, the pIC50 in the experiment with RAW264.7 [1] is less than 4.30; in the experiment with RAW264.7 [2], 4.86; in the experiment with RAW264.7 [3], less than 4.30; in experiment [4] it was 5.28. The inhibition at 10 µM in the experiment with RAW264.7 [5] was found to be 45.3%.

Take `CCCc1nn(C)c2c(NC(C)C)nc(/C=C/c3ccccc3)nc12`: the pIC50 with RAW264.7 [1] was less than 4.30; in the experiment on RAW264.7 [2], 4.91; in the experiment with RAW264.7 [3], less than 4.30; in experiment [4], 5.07. The inhibition at 10 µM with RAW264.7 [5] stood at 53.9%.

Consider `CCCc1nn(C)c2c(Nc3ccccc3)nc(/C=C/c3ccccc3)nc12`, for which the pIC50 with RAW264.7 [1] and in the experiment on RAW264.7 [3] was less than 4.30 throughout. Further, the IC50 result (in the experiment on RAW264.7 [2]; in experiment [4]) was “Not Active” throughout. Also, in the experiment on RAW264.7 [5], the inhibition at 10 µM came out at 4.9%.

Regarding `CCCc1nn(C)c2c(N3CCCC3)nc(-c3cc(OC)c(OC)c(OC)c3)nc12`, the pIC50 in the experiment with RAW264.7 [1] and in the experiment on RAW264.7 [3] was less than 4.30 each time. The IC50 entry (in the experiment on RAW264.7 [2]; in experiment [4]) was “Not Active” in each case. For the same compound, the inhibition at 10 µM in the experiment on RAW264.7 [5] came to 3.1%.

Regarding `CCCc1nn(C)c2c(NCCc3ccc(OC)cc3)nc(/C=C/c3ccccc3)nc12`, in the experiment with RAW264.7 [5], the inhibition at 10 µM came out at 48%.
